# Calls of active or inactive are those of the source. No cut-off for these calls is given here.
# Columns and labels:
# [1] = Metabolic stability assessed as half life in mouse liver microsomes
# Plasmodium yoelii [2] = assay: Protection against Plasmodium yoelii sporozoite infected mice (Mus musculus) at 40 mg/kg peroral dose; format: functional, organism-based; design: dose 40 mg/kg
# Outline: (§1)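 Mice challenged with Plasmodium yoelii sporozoites received a single oral dose of the test compound. Protection was scored at day 6 as the number of parasite-free mice out of 5 per dose group. The minimum active dose was taken as the lowest dose giving activity.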
# Plasmodium yoelii [3] = assay: Protection against Plasmodium yoelii sporozoite infected mice (Mus musculus) at 160 mg/kg peroral dose; format: functional, organism-based; design: dose 160 mg/kg; outline: as §1
# Plasmodium yoelii [4] = assay: Protection against Plasmodium yoelii sporozoite infected mice (Mus musculus) as minimal active peroral dose; format: functional; outline: as §1
# [5] = Metabolic stability assessed as half life in human liver microsomes
# Plasmodium falciparum [6] = assay: Antimalarial activity against pyrimethamine-sensitive Plasmodium falciparum D6; format: functional, organism-based
# Plasmodium berghei = assay: Antimalarial activity against Plasmodium berghei infected mice (Mus musculus); format: functional, organism-based
# Plasmodium falciparum [7] = assay: Antimalarial activity against pyrimethamine-resistant Plasmodium falciparum W2; format: functional, organism-based
# Plasmodium cynomolgi = assay: Prophylactic parasite potency against Plasmodium cynomolgi sporozoite challenged rhesus monkey at 30 mg/kg/day Intramuscular dose for 3 days; format: functional
# Outline: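 Rhesus monkeys were inoculated with P. cynomolgi sporozoites and given 30 mg/kg IM once daily for 3 days, starting the day before inoculation; two monkeys per group, with untreated controls. Blood smears were taken daily from day 6 for 21 days, then 3×/week for 4 weeks, then 2×/week to 100 days after the last dose. Patency was the first smear-positive day.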
# Plasmodium yoelii [8] = assay: Protection against Plasmodium yoelii sporozoite infected mice (Mus musculus) as minimal active perorally daily dose over 3 days; format: functional
# Outline: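 Mice were challenged with P. yoelii sporozoites and dosed orally once daily for 3 consecutive days (days −1, 0, +1), starting the day before challenge. Protection was scored at day 6 as protected mice out of 5 per dose. The minimum active dose was taken from the dose series.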
# [9] = Half life in iv dosed rat plasma; format: ADME, organism-based
# Plasmodium yoelii [10] = assay: Protection against Plasmodium yoelii sporozoite infection in mice (Mus musculus) at 10 mg/kg peroral dose; format: functional, organism-based; design: dose 10 mg/kg; outline: as §1
# Plasmodium yoelii [11] = assay: Protection against Plasmodium yoelii sporozoite infected mice (Mus musculus) at 480 mg/kg peroral dose; format: functional, organism-based; design: dose 480 mg/kg
# Plasmodium yoelii [12] = assay: Protection against Plasmodium yoelii sporozoite infected mice (Mus musculus) at 120 mg/kg peroral dose; format: functional, organism-based; design: dose 120 mg/kg
SMILES,half-life ([1]; liver microsomes),half-life ([5]; liver microsomes),Activity (Plasmodium yoelii [3]),Activity (Plasmodium yoelii [4]),Activity (Plasmodium falciparum [6]),Activity (Plasmodium berghei),Activity (Plasmodium falciparum [7]),Activity (Plasmodium cynomolgi),Activity (Plasmodium yoelii [8]),other results
CC(C)Nc1nc(Nc2ccc(Cl)c(Cl)c2)nc(C(C)C)n1,,,,,inactive,inactive,inactive,,,
CC(C)N1C(=O)C(=O)N=C1N/C(=N\C(=O)OC(C)(C)C)Nc1ccc(Cl)c(Cl)c1,,,,,,,,68 days,,
CCCc1nc(Nc2ccc(Cl)c(Cl)c2)nc(NC(C)C)n1,,,,,inactive,inactive,inactive,,,
CC(C)C(=O)N/C(=N/C1=NC(=O)C(=O)N1C(C)C)Nc1ccc(Cl)c(Cl)c1,,,,>160 mg/kg,,,,,<30 mg/kg,
CCC(CC)c1nc(Nc2ccc(Cl)c(Cl)c2)nc(NC(C)C)n1,> 60 min,> 60 min,,,inactive,inactive,inactive,,,
CC(C)N1C(=O)C(=O)N=C1/N=C(/NC(=O)C(C)(C)C)Nc1ccc(Cl)c(Cl)c1,,,,>160 mg/kg,,,,40 days,>480 mg/kg,Activity (Plasmodium yoelii [11]): inactive; half-life ([1]; microsomes): > 60 min; Activity (Plasmodium yoelii [12]): inactive; half-life ([5]; microsomes): > 60 min

# Now from value to compound, other results behind:
half-life ([1]; liver microsomes),half-life ([5]; liver microsomes),SMILES,Activity (Plasmodium yoelii [3]),Activity (Plasmodium yoelii [4]),Activity (Plasmodium falciparum [6]),Activity (Plasmodium berghei),Activity (Plasmodium falciparum [7]),Activity (Plasmodium cynomolgi),Activity (Plasmodium yoelii [8]),other results
< 10 min,< 10 min,CC(C)N/C(=N/C1=NC(=O)C(=O)N1c1ccc(Cl)c(Cl)c1)NC(=O)C(C)C,Active,<10 mg/kg,,,,,,Activity (Plasmodium yoelii [2]): Active
< 10 min,< 10 min,CCC(CC)C(=O)N/C(=N\C1=NC(=O)C(=O)N1c1ccc(Cl)c(Cl)c1)NC(C)C,Active,<10 mg/kg,,,,15 days,,half-life [9]: < 10 min
> 60 min,> 60 min,CCC(CC)C(=O)N/C(=N/C1=NC(=O)C(=O)N1C(C)C)Nc1ccc(Cl)c(Cl)c1,,>160 mg/kg,,,,17 days,7.5 mg/kg,
< 10 min,< 10 min,CCCC(=O)N/C(=N\C1=NC(=O)C(=O)N1c1ccc(Cl)c(Cl)c1)NC(C)C,Active,<10 mg/kg,,,,,,Activity (Plasmodium yoelii [10]): Active; Activity (Plasmodium yoelii [2]): Active
